Test results: ChEMBL document CHEMBL2412964, “Discovery of novel tetrahydro-pyrazolo [4,3-c] pyridines for the treatment of neuropathic pain: synthesis and neuropharmacology” (Eur J Med Chem, 2013)
Calls of active or inactive are those of the source.

Columns and labels:
[1] = target: Cathepsin S (Homo sapiens) (UniProt P25774); assay: Inhibition of human recombinant cathepsin S using Z-Val-Val-Arg-AMC as substrate at 50 uM preincubated for 10 mins prior to substrate addition measured after 30 mins by fluorescence spectrophotometric analysis relative to control
[2] = target: T1, Cannabinoid receptor 2 (Rattus norvegicus, UniProt Q9QZN9); assay: Displacement of [3H]CP55940 from CB2 receptor in rat spleen homogenate after 90 mins; type: tissue-based
T1 sequence (Q9QZN9 whole entry): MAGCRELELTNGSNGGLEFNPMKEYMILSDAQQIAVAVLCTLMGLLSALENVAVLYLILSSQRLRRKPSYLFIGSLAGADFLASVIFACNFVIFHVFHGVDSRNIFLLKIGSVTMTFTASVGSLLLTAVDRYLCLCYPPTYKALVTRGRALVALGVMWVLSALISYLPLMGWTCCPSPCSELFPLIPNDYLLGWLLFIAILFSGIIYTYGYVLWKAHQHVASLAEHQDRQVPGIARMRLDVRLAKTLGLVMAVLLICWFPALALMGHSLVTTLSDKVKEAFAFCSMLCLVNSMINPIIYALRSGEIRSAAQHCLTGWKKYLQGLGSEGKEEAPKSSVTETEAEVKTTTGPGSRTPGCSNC
Summary of the method: (§1)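 Rat brain (CB1) or spleen (CB2) membranes, homogenized in tris/NaCl/MgCl2 pH 7.4, competed against 0.5 nM [3H]CP55940 in 50 mM Tris-HCl, 2 mM EDTA, 5 mM MgCl2, 0.2 mg/mL BSA, pH 7.4; 90 min incubation. Nonspecific binding with 1 µM WIN (CB1) or 1 µM SR144528 (CB2); triplicates averaged.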

[3] = target: Cannabinoid receptor 1 (Rattus norvegicus, UniProt P20272); assay: Displacement of [3H]CP55940 from CB1 receptor in rat brain homogenate after 90 mins; type: tissue-based; summary of the method: as §1
[4] = test system: Mus musculus; assay: Anticonvulsant activity in ip dosed Swiss albino mouse assessed as protection against picrotoxin-induced seizure administered 30 mins prior to picrotoxin-challenge measured after 4 hrs; type: functional; conditions: read-out: MED
Summary of the method: (§2)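 Mice, either sex, 20-25 g, given compound i.p. at 30, 100 and 300 mg/kg. Thirty minutes later, picrotoxin 3.15 mg/kg was injected s.c. in 0.01 mL/g body weight. Animals were isolated and watched for 45 min for a threshold convulsion, and protection was scored as its absence. Examined at 0.5 and 4 h. Value reported is the minimum dose active in half or more of the mice (n = 3).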

[5] = test system: Mus musculus; assay: Antiinflammatory activity in Swiss albino mouse assessed as inhibition of LPS-induced TNFalpha production at 100 mg/kg, ip administered 30 mins prior to LPS-challenge measured after 90 mins by ELISA relative to control; type: functional; conditions: route intraperitoneal
Summary of the method: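 Swiss albino mice (20–25 g, either sex) dosed i.p. with 100 mg/kg in 10 mL/kg; LPS 1.0 mg/kg in sterile PBS i.p. given 30 min later. Blood taken 90 min after LPS, plasma TNF measured by ELISA, expressed as % inhibition versus vehicle-treated control; n = 4, one-way ANOVA with Dunnett's test.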

[6] = test system: Rattus norvegicus; assay: Antinociceptive activity in ip dosed Wistar rat partial sciatic nerve ligation model assessed as reversal of cold allodynia after 30 mins; type: functional; conditions: 0.5 h
Summary of the method: (§3)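 Wistar rats (200–250 g) with nerve injury, compounds i.p. in 30% v/v PEG 400; dose–response curves in each sensory test (spontaneous pain and cold allodynia as paw withdrawal duration; tactile allodynia and hyperalgesia as withdrawal threshold). ED50 linearly interpolated between doses just above and below 50% response; time of peak effect recorded.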

[7] = test system: Rattus norvegicus; assay: Antinociceptive activity in ip dosed Wistar rat partial sciatic nerve ligation model assessed as reversal of tactile allodynia after 60 mins; type: functional; conditions: 1 h; summary of the method: as §3
[8] = test system: Rattus norvegicus; assay: Antinociceptive activity in ip dosed Wistar rat chronic constriction injury model assessed as reversal of mechanical allodynia after 30 mins; type: functional; conditions: 0.5 h; summary of the method: as §3
[9] = test system: Rattus norvegicus; assay: Antinociceptive activity in ip dosed Wistar rat chronic constriction injury model assessed as reversal of cold allodynia after 30 mins; type: functional; conditions: 0.5 h; summary of the method: as §3
[10] = test system: Rattus norvegicus; assay: Antinociceptive activity in ip dosed Wistar rat chronic constriction injury model assessed as reversal of tactile allodynia after 30 mins; type: functional; conditions: 0.5 h; summary of the method: as §3
[11] = test system: Rattus norvegicus; assay: Antinociceptive activity in ip dosed Wistar rat chronic constriction injury model assessed as reversal of spontaneous pain response after 30 mins; type: functional; conditions: 0.5 h; summary of the method: as §3
[12] = test system: Rattus norvegicus; assay: Antinociceptive activity in Wistar rat partial sciatic nerve ligation model assessed as reversal of cold allodynia at 100 mg/kg, ip after 120 mins (reference value: 1.5 +/- 0.5%); type: functional; conditions: route intraperitoneal
[13] = test system: Rattus norvegicus; assay: Antinociceptive activity in Wistar rat partial sciatic nerve ligation model assessed as reversal of cold allodynia at 100 mg/kg, ip after 60 mins (reference value: 2.5 +/- 0.3%); type: functional; conditions: route intraperitoneal
[14] = test system: Rattus norvegicus; assay: Antinociceptive activity in Wistar rat chronic constriction injury model assessed as reversal of cold allodynia at 100 mg/kg, ip after 120 mins (reference value: 5.4 +/- 1.9%); type: functional; conditions: route intraperitoneal
[15] = test system: Rattus norvegicus; assay: Antinociceptive activity in Wistar rat chronic constriction injury model assessed as reversal of cold allodynia at 100 mg/kg, ip after 30 mins (reference value: 0.6 +/- 2.7%); type: functional; conditions: route intraperitoneal
[16] = test system: Rattus norvegicus; assay: Antinociceptive activity in Wistar rat partial sciatic nerve ligation model assessed as reversal of tactile allodynia at 100 mg/kg, ip after 30 mins (reference value: 7.7 +/- 0.7%); type: functional; conditions: route intraperitoneal
[17] = test system: Rattus norvegicus; assay: Antinociceptive activity in Wistar rat chronic constriction injury model assessed as reversal of tactile allodynia at 100 mg/kg, ip after 60 mins (reference value: 1.3 +/- 0.3%); type: functional; conditions: route intraperitoneal
[18] = test system: Rattus norvegicus; assay: Antinociceptive activity in Wistar rat chronic constriction injury model assessed as reversal of spontaneous pain response at 100 mg/kg, ip after 120 mins (reference value: 4.5 +/- 0.2%); type: functional; conditions: route intraperitoneal
[19] = test system: Rattus norvegicus; assay: Antinociceptive activity in ip dosed Wistar rat partial sciatic nerve ligation model assessed as reversal of cold allodynia after 60 mins; type: functional; conditions: 1 h; summary of the method: as §3
[20] = test system: Rattus norvegicus; assay: Antinociceptive activity in ip dosed Wistar rat partial sciatic nerve ligation model assessed as reversal of tactile allodynia after 30 mins; type: functional; conditions: 0.5 h; summary of the method: as §3
[21] = test system: Rattus norvegicus; assay: Antinociceptive activity in ip dosed Wistar rat chronic constriction injury model assessed as reversal of mechanical allodynia after 60 mins; type: functional; conditions: 1 h; summary of the method: as §3
[22] = test system: Rattus norvegicus; assay: Antinociceptive activity in ip dosed Wistar rat chronic constriction injury model assessed as reversal of cold allodynia after 60 mins; type: functional; conditions: 1 h; summary of the method: as §3
[23] = test system: Rattus norvegicus; assay: Antinociceptive activity in ip dosed Wistar rat chronic constriction injury model assessed as reversal of spontaneous pain response after 60 mins; type: functional; conditions: 1 h; summary of the method: as §3
[24] = test system: Mus musculus; assay: Anticonvulsant activity in Swiss albino mouse assessed as protection against picrotoxin-induced seizure at 300 mg/kg, ip administered 30 mins prior to picrotoxin-challenge measured after 4 hrs; type: functional, organism-based; design: dose 300 mg/kg; summary of the method: as §2
[25] = test system: Rattus norvegicus; assay: Antinociceptive activity in ip dosed Wistar rat partial sciatic nerve ligation model assessed as reversal of tactile allodynia after 120 mins; type: functional; conditions: 2 h; summary of the method: as §3
[26] = test system: Rattus norvegicus; assay: Antinociceptive activity in ip dosed Wistar rat chronic constriction injury model assessed as reversal of tactile allodynia after 60 mins; type: functional; conditions: 1 h; summary of the method: as §3

Chain of Cannabinoid receptor 1 (P20272 whole entry): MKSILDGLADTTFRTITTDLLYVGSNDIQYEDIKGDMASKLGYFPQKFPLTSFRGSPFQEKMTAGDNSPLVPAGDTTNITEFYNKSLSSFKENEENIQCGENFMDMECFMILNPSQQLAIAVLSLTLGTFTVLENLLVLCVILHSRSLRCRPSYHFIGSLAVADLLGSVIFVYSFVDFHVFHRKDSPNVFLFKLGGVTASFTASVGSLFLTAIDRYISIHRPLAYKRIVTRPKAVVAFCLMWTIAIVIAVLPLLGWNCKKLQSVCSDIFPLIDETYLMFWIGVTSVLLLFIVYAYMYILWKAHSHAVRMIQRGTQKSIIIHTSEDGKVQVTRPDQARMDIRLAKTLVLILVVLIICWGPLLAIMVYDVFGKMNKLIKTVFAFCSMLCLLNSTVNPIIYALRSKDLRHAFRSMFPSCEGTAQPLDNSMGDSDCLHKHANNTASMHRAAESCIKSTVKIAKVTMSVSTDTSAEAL
Chain of Cathepsin S (Homo sapiens) (P25774 115-331 limits assumed): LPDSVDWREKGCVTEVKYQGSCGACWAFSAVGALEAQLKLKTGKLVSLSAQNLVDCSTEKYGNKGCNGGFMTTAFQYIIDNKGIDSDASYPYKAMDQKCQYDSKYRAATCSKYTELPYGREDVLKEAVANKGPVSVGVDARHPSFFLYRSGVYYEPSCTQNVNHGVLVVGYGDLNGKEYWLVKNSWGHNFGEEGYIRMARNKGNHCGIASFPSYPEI

With CCN1CCc2c(c(C(C)(C)C)nn2C(=O)Nc2ccc(Br)cc2)C1 the inhibition [1] was 39.9%, the IC50 [2] was > 1000 nM and the IC50 [3] was 49.6 nM. It also gave a minimal effective dose [4] of 100 mg/kg, an inhibition in vivo at 100 mg/kg [5] of 86.4% and an ED50 [6] of 68 mg/kg. It also gave an ED50 [7] of 37.5 mg/kg, an ED50 [8] of 37.3 mg/kg and an ED50 [9] of 41.4 mg/kg. For the same molecule, the ED50 [10] was 23.8 mg/kg, the ED50 [11] was 27.3 mg/kg and the Activity [12] was 48.2%. The Activity [13] was 50.6%, the Activity [14] was 56.9% and the Activity [15] was 73%. For the same molecule, the Activity [16] was 61.6%, the Activity [17] was 58.2% and the Activity [18] was 83.2%.

In the case of CCN1CCc2c(c(C(C)(C)C)nn2C(=O)Nc2c(C)cccc2C)C1, the inhibition [1] is reported as 34.1%, the IC50 [2] is reported as > 1000 nM and the IC50 [3] is reported as > 1000 nM. It also gave a minimal effective dose [4] of 100 mg/kg, an inhibition in vivo at 100 mg/kg [5] of 77.6% and an ED50 [19] of 65.8 mg/kg. For the same molecule, the ED50 [20] was 24.9 mg/kg, the ED50 [21] was 38.3 mg/kg and the ED50 [22] was 37.4 mg/kg. The ED50 [10] was 21.7 mg/kg, the ED50 [23] was 10.4 mg/kg and the Activity [12] was 10.4%. It also gave an Activity [13] of 56%, an Activity [14] of 18.8% and an Activity [15] of 61.4%. For the same molecule, the Activity [16] was 89.4%, the Activity [17] was 54.5% and the Activity [18] was 88.5%.

With CCN1CCc2c(c(C(C)(C)C)nn2C(=O)Nc2ccc(C)cc2C)C1 the inhibition [1] was 12.1%, the IC50 [2] was > 1000 nM and the IC50 [3] was > 1000 nM. The Activity [24] was “inactive”, the inhibition in vivo at 100 mg/kg [5] was 58.9% and the ED50 [19] was 44.4 mg/kg. The ED50 [25] was 36.1 mg/kg, the ED50 [21] was 25.7 mg/kg and the ED50 [22] was 29.8 mg/kg. It also gave an ED50 [26] of 23.4 mg/kg, an ED50 [23] of 15.5 mg/kg and an Activity [12] of 38.2%. The Activity [13] was 52.7%, the Activity [14] was 40.4% and the Activity [15] was 53.9%. The Activity [16] was 61.6%, the Activity [17] was 54.5% and the Activity [18] was 89.5%.
